Results from ChEMBL document CHEMBL4390665, “New 4-phenylcoumarin derivatives as potent 3C protease inhibitors: Design, synthesis, anti-HAV effect and molecular modeling” (Eur J Med Chem, 2019).
Converted amounts (≈) assume the structure as drawn.

Experiments:
[1] = Therapeutic index, ratio of CC50 of rhesus monkey FRhK cells to IC50 for antiviral activity against Hepatitis A virus infected in rhesus monkey FRhK4 cells assessed as inhibition in viral replication using cells pre-infected with virus before compound exposure for 72 hrs by MTT assay; type: toxicity, cell-based; settings: read-out: Ratio CC50/IC50
Procedure, shortened: (§1)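 FRhK-4 monolayers were infected with HAV for 1 h. Unbound virus was removed and replaced with medium containing non-toxic compound concentrations, then incubated 72 h at 37 °C in 5% CO2. MTT OD540 was read in triplicate alongside virus-infected and cell-only controls to give IC50. TI = CC50/IC50.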

[2] = Therapeutic index, ratio of CC50 of rhesus monkey FRhK cells to IC50 of antiviral activity against Hepatitis A virus infected in rhesus monkey FRhK4 cells assessed as inhibition in viral adsorption using cells pre-incubated with compound for 24 hrs before viral infection for 1 hr by MTT assay; type: toxicity, cell-based; settings: read-out: Ratio CC50/IC50
Procedure, shortened: (§2)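 FRhK-4 monolayers in 24-well plates were exposed to non-toxic compound concentrations for 24 h at 37 °C in 5% CO2. Compound was then removed and HAV added for 1 h, after which the inoculum was replaced with medium for 72 h. MTT OD540 was read in triplicate alongside virus-infected and cell-only controls to give IC50. TI = CC50/IC50.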

[3] = Therapeutic index, ratio of CC50 of rhesus monkey FRhK cells to IC50 of antiviral activity against Hepatitis A virus infected in rhesus monkey FRhK4 cells; type: toxicity, cell-based; settings: read-out: Ratio CC50/IC50
Procedure, shortened: (§3)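 Virucidal format: HAV (10^6 […] TCID50/0.1 ml) was mixed with an equal volume of non-toxic compound concentrations for 1 h at 37 °C. The mixture was added to FRhK-4 monolayers for 1 h, then replaced with medium for 72 h. MTT OD540 was read in triplicate with virus and cell controls to give IC50. TI = CC50/IC50.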

Hepatovirus A [4] = assay: Antiviral activity against Hepatitis A virus infected in rhesus monkey FRhK4 cells assessed as inhibition in viral replication using cells pre-infected with virus before compound exposure for 72 hrs by MTT assay; type: functional, organism-based; settings: FRhK-4, 72 h; procedure, shortened: as §1
Hepatovirus A [5] = assay: Antiviral activity against Hepatitis A virus infected in rhesus monkey FRhK4 cells assessed as reduction in virus-induced cytopathic effect incubated for 72 hrs by MTT assay; type: functional, organism-based; settings: FRhK-4, 72 h; procedure, shortened: as §3
Hepatovirus A [6] = assay: Antiviral activity against Hepatitis A virus infected in rhesus monkey FRhK4 cells assessed as inhibition in viral adsorption using cells pre-incubated with compound for 24 hrs before viral infection for 1 hr by MTT assay; type: functional, organism-based; settings: FRhK-4; procedure, shortened: as §2
[7] = Cytotoxicity against rhesus monkey FRhK4 cells assessed as reduction in cell viability incubated for 48 hrs by MTT assay; type: cell-based, Macaca mulatta
Procedure, shortened: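 FRhK-4 cells (DMEM, 10% FBS) were seeded at 5 X 10^3 cells/well and grown 24 h. They were exposed to compound at 7.8–1000 µg/mL for 48 h at 37 °C in 5% CO2. MTT (5 mg/mL) was added for 4 h, then DMSO for 30 min, and OD540 read. CC50 was derived from the mean of three ODs versus untreated cells.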

[8] = Inhibition of HAV 3C expressed in Escherichia coli BL21(DE3) pLysS using Dabcyl-GLRTQSND (edans) G as substrate preincubated for 3 mins before enzyme addition by fluorescence method; set-up: species or system Hepatovirus A
[9] = Inhibition of HRV 3C using chromogenic peptide substrate pre-incubated for 15 mins before substrate addition and measured after 1 to 2 hrs by colorimetric method
Procedure, shortened: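 HRV 3C protease was assayed with a commercial screening kit, with reagents equilibrated to room temperature. Enzyme was incubated with compound for 15 min at room temperature, with enzyme and solvent controls. Substrate was then added and absorbance at 405 nm read in kinetic mode for 1–2 h at 37 °C.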

[10] = Binding affinity to Hepatitis A virus Protease 3C; set-up: species or system Hepatovirus A
[11] = Inhibition of HAV 3C expressed in Escherichia coli BL21(DE3) pLysS using Dabcyl-GLRTQSND (edans) G as substrate preincubated for 3 mins before enzyme addition by fluorescence method based Cheng and Prusoff equation analysis; set-up: species or system Hepatovirus A

Compound	selectivity ratio at 72 h [1]	selectivity ratio at 1 h [2]	selectivity ratio [3]	IC50 (Hepatovirus A [4]) [µg/mL]	IC50 (Hepatovirus A [5]) [µg/mL]	IC50 (Hepatovirus A [6]) [µg/mL]	CC50 at 48 h [7] [µg/mL]	IC50 [8] [µM]	IC50 [9] [µM]	pKd [10]	Ki [11] [µM]
O=c1cc(-c2ccccc2)c2ccc(O)cc2o1	8	0.3	70.8	42.5 (≈ 178 µM)	4.8 (≈ 20.1 µM)	1130 (≈ 4760 µM)	340 (≈ 1430 µM)				
NNC(=O)COc1ccc2c(-c3ccccc3)cc(=O)oc2c1	0.7	7	0.2	1120 (≈ 3610 µM)	3920 (≈ 12600 µM)	112 (≈ 361 µM)	785 (≈ 2530 µM)				
CCn1c(COc2ccc3c(-c4ccccc4)cc(=O)oc3c2)n[nH]c1=S	7	12	46	82.7 (≈ 218 µM)	12.9 (≈ 34 µM)	49.7 (≈ 131 µM)	597 (≈ 1570 µM)				
CCn1c(COc2ccc3c(-c4ccccc4)cc(=O)oc3c2)nnc1SCCN1CCOCC1	70	0.8	20	13.4 (≈ 27.2 µM)	47 (≈ 95.4 µM)	1180 (≈ 2390 µM)	942 (≈ 1910 µM)				
C/C(=N\NC(=O)COc1ccc2c(-c3ccccc3)cc(=O)oc2c1)c1ccccc1	0.6	2	4	730 (≈ 1770 µM)	110 (≈ 265 µM)	219 (≈ 531 µM)	438 (≈ 1060 µM)				
Cc1cc(C)n(C(=O)COc2ccc3c(-c4ccccc4)cc(=O)oc3c2)n1	17	9	20	44.3 (≈ 118 µM)	37.6 (≈ 100 µM)	83.6 (≈ 223 µM)	753 (≈ 2010 µM)				
CNc1nnc(COc2ccc3c(-c4ccccc4)cc(=O)oc3c2)s1	3	0.8	0.2	145 (≈ 397 µM)	2180 (≈ 5950 µM)	544 (≈ 1490 µM)	435 (≈ 1190 µM)				
C/C(=N\NC(=O)COc1ccc2c(-c3ccccc3)cc(=O)oc2c1)c1ccc(Br)cc1	12	88	0.4	62.6 (≈ 127 µM)	1880 (≈ 3830 µM)	8.5 (≈ 17.3 µM)	752 (≈ 1530 µM)	7.19	6.3	5.53	0.217
Cn1c(COc2ccc3c(-c4ccccc4)cc(=O)oc3c2)n[nH]c1=S	48	0.5	57	13.5 (≈ 36.9 µM)	11.3 (≈ 30.9 µM)	1300 (≈ 3550 µM)	648 (≈ 1770 µM)				
CCOC(=O)COc1ccc2c(-c3ccccc3)cc(=O)oc2c1	35	5	0.7	25.7 (≈ 79.2 µM)	1290 (≈ 3960 µM)	180 (≈ 555 µM)	900 (≈ 2770 µM)				
CNC(=S)NNC(=O)COc1ccc2c(-c3ccccc3)cc(=O)oc2c1	15	80	4	63.4 (≈ 165 µM)	238 (≈ 620 µM)	11.9 (≈ 31 µM)	951 (≈ 2480 µM)				
O=C(COc1ccc2c(-c3ccccc3)cc(=O)oc2c1)N/N=C1/C(=O)Nc2ccccc21	4	2	6	121 (≈ 275 µM)	80.5 (≈ 183 µM)	242 (≈ 550 µM)	483 (≈ 1100 µM)				
CN(C)CCSc1nnc(COc2ccc3c(-c4ccccc4)cc(=O)oc3c2)o1	25	8	20	35.8 (≈ 84.5 µM)	44.8 (≈ 106 µM)	112 (≈ 264 µM)	897 (≈ 2120 µM)				
O=C(COc1ccc2c(-c3ccccc3)cc(=O)oc2c1)N/N=C1/C(=O)Nc2ccc(Br)cc21	52	44	73	18.3 (≈ 35.3 µM)	13 (≈ 25.1 µM)	21.6 (≈ 41.7 µM)	951 (≈ 1830 µM)				
O=c1cc(-c2ccccc2)c2ccc(OCc3n[nH]c(=S)o3)cc2o1	50	2	78	7.34 (≈ 20.8 µM)	4.7 (≈ 13.3 µM)	184 (≈ 521 µM)	367 (≈ 1040 µM)				
Nn1c(S)nnc1COc1ccc2c(-c3ccccc3)cc(=O)oc2c1	9	0.2	3	72 (≈ 197 µM)	216 (≈ 590 µM)	3240 (≈ 8840 µM)	648 (≈ 1770 µM)				
O=C(COc1ccc2c(-c3ccccc3)cc(=O)oc2c1)NN1C(=O)c2ccccc2C1=O	0.7	72	9	1360 (≈ 3080 µM)	106 (≈ 240 µM)	13 (≈ 29.5 µM)	951 (≈ 2160 µM)				
CCNC(=S)NNC(=O)COc1ccc2c(-c3ccccc3)cc(=O)oc2c1	3	8	83	86 (≈ 216 µM)	3.1 (≈ 7.8 µM)	32.2 (≈ 81.1 µM)	258 (≈ 649 µM)	17.8	16.1	6.78	1.9
CCN(CC)CCSc1nnc(COc2ccc3c(-c4ccccc4)cc(=O)oc3c2)o1	32	77	3	7.65 (≈ 16.9 µM)	81.6 (≈ 181 µM)	3.18 (≈ 7.04 µM)	245 (≈ 543 µM)				
CCNc1nnc(COc2ccc3c(-c4ccccc4)cc(=O)oc3c2)s1	5	7	2	25.8 (≈ 68 µM)	64.5 (≈ 170 µM)	18.4 (≈ 48.5 µM)	129 (≈ 340 µM)				
O=C(COc1ccc2c(-c3ccccc3)cc(=O)oc2c1)N/N=C1/C(=O)Nc2ccc(Cl)cc21	0.1	0.5	0.7	5490 (≈ 11600 µM)	784 (≈ 1660 µM)	1100 (≈ 2320 µM)	549 (≈ 1160 µM)				
O=c1cc(-c2ccccc2)c2ccc(OCc3nnc(SCCN4CCOCC4)o3)cc2o1	0.4	25	25	622 (≈ 1340 µM)	9.9 (≈ 21.3 µM)	9.9 (≈ 21.3 µM)	249 (≈ 535 µM)				
C/C(=N\NC(=O)COc1ccc2c(-c3ccccc3)cc(=O)oc2c1)c1ccc(Cl)cc1	91	22	32	10.7 (≈ 23.9 µM)	30.5 (≈ 68.2 µM)	44.4 (≈ 99.4 µM)	978 (≈ 2190 µM)	5.94	4.13	5.51	0.104
Nc1nc2c(ncn2COCCO)c(=O)[nH]1 [ACYCLOVIR]	93	85	80	30.6 (≈ 136 µM)	35.6 (≈ 158 µM)	33.5 (≈ 149 µM)	> 1000				
